This is a sample that favours compounds with a hit; in the whole collection about 1.5% have one here.
CCR6 antag: CCR6 (human) receptor antagonism. inhibition, % at 20 µM. P51684. AID 493098. CHO-K1 CCR6 PathHunter beta-arrestin, luminescence, CCL20-stimulated. hit rate 0.49% among 340,000;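 active means compounds whose inhibition of the agonist-driven luminescence signal at 20 µM reaches about 50%, limit read from the data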;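 further: cells stimulated with CCL20 at 14 nM final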
NTR1 agonist: agonists of human neurotensin receptor NTR1; P30989; NTR1-U2OS beta-arrestin-GFP spot imaging, agonist mode; activation, % at 20 µM; hit rate 0.17% among 330,000; AID 493036;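 active means activation at or above 40% of the spot to cytoplasm intensity ratio, with at least 20 cells analyzed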
Target sequence (P30989 whole entry, looked up): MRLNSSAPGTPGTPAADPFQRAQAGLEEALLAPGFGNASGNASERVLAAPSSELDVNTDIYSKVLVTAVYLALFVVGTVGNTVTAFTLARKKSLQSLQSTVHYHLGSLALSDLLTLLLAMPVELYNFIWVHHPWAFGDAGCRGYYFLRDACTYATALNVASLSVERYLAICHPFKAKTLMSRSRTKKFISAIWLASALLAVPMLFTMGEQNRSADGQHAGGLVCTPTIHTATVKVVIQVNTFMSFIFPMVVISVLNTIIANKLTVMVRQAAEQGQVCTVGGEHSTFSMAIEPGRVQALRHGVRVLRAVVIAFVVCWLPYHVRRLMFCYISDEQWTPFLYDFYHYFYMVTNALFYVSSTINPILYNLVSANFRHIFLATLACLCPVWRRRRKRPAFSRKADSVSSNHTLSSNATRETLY
APJ antag: APJ receptor antagonism. P35414. CHO-K1 APJ beta-arrestin complementation, luminescence. inhibition, % at 20 µM. hit rate 0.32% among 330,000;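 active means inhibition above about 40% at 20 µM, limit read from the data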;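 further: cells challenged with 10 nM apelin-13 agonist together with compound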
HTR2A ag: activates the mouse 5-HT2A serotonin receptor; P35363; CHO-K1 mHTR2A beta-arrestin complementation, luminescence; percent of 30 µM serotonin response; activation, % at 7.6 µM; hit rate 0.66% among 360,000; AID 624169;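 active means activation above a run cutoff, the mean activation of all tested compounds plus 3 SD, cut at about 14% in these data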
APJ ag: activates the human apelin receptor APJ; P35414; CHO-K1 APJ PathHunter beta-arrestin, luminescence; 0% DMSO wells, 100% apelin; activation, % at 20 µM; hit rate 0.11% among 330,000;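 active means activation more than six SD over the plate average, tested at 20 µM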
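Test system: CHO-K1 APJ beta-arrestin complementation cell line. Amount: cell density 1000 per well. Controls: DMSO negative, 10 nM Apelin-13 positive. Signal: luminescent beta-gal fragment complementation, chemiluminescent substrate. Read-out basis: agonist-driven arrestin binding to APJ. Timing: compound stimulation 90 min at 25 °C, detection 60 min.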
CXCR6 block: CXCR6 (human) receptor inhibition; O00574; CHO-K1 PathHunter CXCR6 beta-arrestin, luminescence; inhibition, % at 20 µM; hit rate 0.36% among 360,000; AID 602244; in the data active means inhibition above about 34%, passing the limit was not always enough;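 further: antagonist mode with CXCL16 agonist at 10 nM final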
Numbers stand for hits; i = inactive; nt = not tested or not shown; ! = not active in a repeat.

SMILES	CCR6 antag	NTR1 agonist	APJ antag	HTR2A ag	APJ ag	CXCR6 block
O=C1N[C@@H](Cc2ccccc2)COC(=O)[C@H](Cc2ccc(F)cc2)CC/C=C/C[C@@H]1CC(=O)N(CCO)Cc1ccccc1	i	i	i	i	i	i
CCCc1sc(N/N=C/c2ccccn2)nc1-c1ccc(F)cc1	69	i	i	i	i	i
N#Cc1ccc(CN2CCN(C(=O)CCNS(=O)(=O)c3ccc(F)c(Cl)c3)CC2)cc1	i	i	i	49	i	i
COc1cccc(/C=C2\SC(=S)N(NC(=O)c3ccncc3)C2=O)c1	i	i	i	i	i	i
Cc1cc(C(=O)Nc2cccnc2)on1	i	i	i	15	i	i
CC(C)C(=O)N1CCCC1(C)C(=O)NCc1ccccn1 (centres undefined)	nt	nt	nt	i	nt	i
Cc1c(CCOC(=O)C2C3CC4CC(C3)CC2C4)sc[n+]1CC(=O)c1ccc(Br)cc1 (centres undefined)	53!	i	i	i	i	i
COc1ccc(-c2sc(NC(=O)c3ccc(C)cc3)nc2-c2ccc([N+](=O)[O-])cc2)cc1	52.3	i	i	i	i	i
COc1cc2nc(SCc3ccc(C(F)(F)F)cc3)n(Cc3cccs3)c(=N)c2cc1OC	i	i	i	i	i	i
COc1cccc(C(=O)NC(=S)Nc2cccnc2)c1	i	i	i	i	i	i
CCOC(=O)c1cc2ccccc2n1C1CCN(CCc2ccccc2)CC1	nt	nt	nt	i	nt	i
CCc1ccc(NC(=O)C2CCCN(S(=O)(=O)c3cnc[nH]3)C2)cc1 (centres undefined)	i	i	i	i	i	i
COCCn1cnnc1SCC(=O)Nc1cc(OC)c([N+](=O)[O-])cc1C	i	i	i	i	i	i
N#C/C(=C\c1ccc(-c2cccc([N+](=O)[O-])c2)o1)C(=O)Nc1nc(-c2cccs2)cs1	84	i	i	i	i	i
CCOC(=O)c1c(SCCN2CCCC2)n(-c2ccccc2)c(=S)n(-c2ccccc2)c1=O	105	nt	nt	i	nt	88
CC(C)N1C(=O)S/C(=C/c2ccc3c(c2)n(C)c(=O)n3C)C1=O	i	i	i	i	i	i
Nc1c(S(=O)(=O)O)cc(NC(=O)c2ccccc2)c2c1C(=O)c1ccccc1C2=O	55	i	i	i	i	i
COc1ccc([N+](=O)[O-])c(S(=O)(=O)c2ccccc2)n1	65	i	i	i	i	59
O=C(OCn1ncc(Cl)c(Cl)c1=O)c1cccc(C(F)(F)F)c1	59	i	i	i	i	50
O=C(Nc1nc(-c2ccccc2)cs1)C1CCCN(S(=O)(=O)c2ccccc2)C1 (centres undefined)	66	i	i	i	i	i
N#CC(C#N)=C(N)/C(C#N)=C/c1cc(O)c(O)c(O)c1	70	i	57	i	i	55
Cc1ccc(S(=O)(=O)/N=C(/c2ccc(F)cc2)N(C)C)cc1	i	i	i	i	i	i
Cc1ccc(S(=O)(=O)/N=C2/C=C(Sc3ncn[nH]3)C(=O)c3ccccc32)cc1	92	nt	nt	20	nt	81
O=C1/C(=C/c2ccncc2)Oc2cc(OS(=O)(=O)c3ccccc3)ccc21	i	i	i	i	i	i
N#C/C(=N\Nc1ccc([N+](=O)[O-])cc1)C(N)=S	69	i	69	i	i	53
SMILES	CCR6 antag	NTR1 agonist	APJ antag	HTR2A ag	APJ ag	CXCR6 block
C=CCN1C=CC(=CC=C(C#N)C#N)C=C1	i	i	i	i	i	i
Nc1c(O)ccc2c1C(=O)c1ccccc1C2=O	50	nt	nt	nt	nt	nt
Cc1ccc(C(c2cc(Cl)c3cccnc3c2O)N2CCN(C)CC2)cc1 (centres undefined)	57	i	i	i	i	i
NNC(=O)c1oc2nc(-c3cccs3)cc(-c3ccco3)c2c1N	nt	i	i	i	i	i
CCS(=O)(=O)c1ccc(OC)c(N=Nc2ccc(O)c3ncccc23)c1	i	i	i	i	i	i
CCCCCCN1C=C/C(=C\C=C(C#N)C#N)c2ccccc21	77	i	65	i	i	61
COc1ccccc1/C=c1\sc2nc(-c3ccccc3OC)nn2c1=O	i	i	i	i	i	i
CN(C)c1ccc(C=c2c3cc([N+](=O)[O-])ccc3n3c2cc(-c2ccccc2)[n+]3C)cc1	68	nt	nt	i	nt	49
CCC(C)[C@@H](NC(=O)OC(C)(C)C)c1nnc(S(=O)(=O)Cc2cccc(C)c2)o1 (some centres undefined)	i	nt	nt	i	nt	53.0
COc1ccc(OC)c(NC(=O)CCN2CCN(c3ccccc3F)CC2)c1	i	i	i	i	i	i
O=C(O)c1cc(O)c2c(c1)[C@H]([C@H]1c3cc(C(=O)O)cc(O)c3C(=O)c3c(O[C@@H]4O[C@H](CO)[C@@H](O)[C@H](O)[C@H]4O)cccc31)c1cccc(OC3O[C@H](CO)[C@@H](O)[C@H](O)[C@H]3O)c1C2=O (some centres undefined)	88.3	i	i	i	i	i
COc1ccc(/C=C2/C(=O)N(c3ccccc3)N=C2C)cc1	i	i	i	i	i	i
CC1C(=O)N(Cc2cn(Cc3ccco3)nn2)CCS(=O)(=O)N1Cc1ccc(-c2ccccc2Cl)cc1 (centres undefined)	nt	nt	nt	i	nt	i
CCCNC(=O)c1ccc(C)c(NC(=O)C2=C(C)OCCS2)c1	i	i	i	i	i	i
CCCNC(=S)NNC(=O)c1cc(-c2cccnc2)nc2ccccc12	i	i	i	i	i	i
Cn1nc(NC(=O)CC(C)(C)CC(=O)O)c2ccccc21	i	i	i	i	i	i
C[N+]1=C(/C=C/Nc2ccccc2Cl)C(C)(C)c2ccccc21	i	i	i	i	i	i
Cc1[nH]c2ccccc2c1C(C#N)(C#N)C1C(=O)c2ccccc2C1=O	i	i	i	i	i	43.3
CN(Cc1ccc2c(c1)OCCO2)C(=O)CSc1ncnc2sccc12	i	i	i	i	i	i
CC(=O)c1sc(N/N=C2\CC3CC2C(C)C3(C)C)nc1C (centres undefined)	i	i	i	i	i	i
Cc1ccc(-n2sc3ccccc3c2=O)cc1S(=O)(=O)N1CCCCC1	54.8	i	i	17.0	i	i
CCN(CC)C(=O)Cn1ccc(NC(C)=O)nc1=O	i	i	i	i	i	i
C=CCS/C(N)=N\N=C\c1cc(Br)cc([N+](=O)[O-])c1O	62	i	i	i	i	34
COc1cc(N(C)C)ccc1C=c1c2ccccc2n2c1cc(-c1ccccc1)[n+]2C	65	nt	nt	i	nt	60
Cc1ccc(C(=O)N(C)CCOc2ccccc2)cc1S(=O)(=O)N1CCOCC1	i	i	i	i	i	i
O=C(O)c1cc(O)c2c(c1)[C@@H]([C@H]1c3cc(C(=O)O)cc(O)c3C(=O)c3c(O[C@@H]4O[C@H](CO)[C@@H](O)[C@H](O)[C@H]4O)cccc31)c1cccc(OC3O[C@H](CO)[C@@H](O)[C@H](O)[C@H]3O)c1C2=O (some centres undefined)	79.1	i	i	i	i	i
CC1=C(C)/C(=N\OS(=O)(=O)c2ccc(C)cc2)C=CC1=O	76.3	nt	nt	i	nt	54.6
O=C(COC(=O)Cc1ccc(F)cc1)NC1CCCC1	i	i	i	21.1	i	i

High-throughput results deposited in PubChem BioAssay by several laboratories.
